This is an account of results in ChEMBL document CHEMBL1132655, “Discovery of novel disaccharide antibacterial agents using a combinatorial library approach” (J Med Chem, 1999).

≈ marks a conversion by molar mass, not a printed value.

Assay [1] relates to Staphylococcus epidermidis. Briefly: Compound was tested for the inhibition of cell wall biosynthesis and growth against Staphylococcus epidermidis (ATCC 12228) (sensitive strain). It is filed as functional. The method, boiled down: (§1)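 MIC by broth dilution in brain heart infusion medium with 0.1% casamino acids. Log-phase cells diluted to about 5×10^5 CFU/mL and exposed to compound serially diluted in DMSO (5% final DMSO). OD600 read on a plate reader; MIC taken as the concentration giving >90% growth inhibition relative to untreated control, corrected for medium blank.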

Assay [2] has as its system Enterococcus faecalis. Briefly: Compound was tested for the inhibition of cell wall biosynthesis and growth against Enterococcus faecalis (ATCC 29212) (sensitive strain). The format is functional. In short, it runs like this:
(§2)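 Broth microdilution MIC in brain heart infusion medium with 0.1% casamino acids. Log-phase cells were diluted to about 5×10^5 CFU/mL and exposed to compound serially diluted in DMSO (5% final DMSO). OD600 was read in microtiter plates. MIC (µg/mL) was called where [OD600 control − OD600 test]/[OD600 control − OD600 media] × 100 > 90%.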

The test system of the next assay is Escherichia coli. Briefly: Compound was tested for the inhibition of cell wall biosynthesis and growth against Escherichia coli (BAS849) (super-sensitive permeability mutant of E. coli) (sensitive strain). It is filed as functional. The method, boiled down: as §1
For assay [3], the system named is Enterococcus faecium. Briefly: Compound was tested for the inhibition of cell wall biosynthesis and growth against Enterococcus faecium (ATCC49624) (sensitive strain). The format is functional. The method, boiled down: as §2
The subject of assay [4] is Staphylococcus aureus. Briefly: Compound was tested for the inhibition of cell wall biosynthesis and growth against Staphylococcus aureus (ATCC 43300) (Methicillin-resistant). It is filed as functional. The method, boiled down:
as §2

Assay [5] deals with Enterococcus faecalis. Nature of the assay: Compound was tested for the inhibition of cell wall biosynthesis and growth against Enterococcus faecalis (ATCC51575) (Vancomycin-resistant). It is filed as functional. The method, boiled down:
as §2

In assay [6] the test system is Enterococcus faecium. Briefly: Compound was tested for the inhibition of cell wall biosynthesis and growth against Enterococcus faecium (ATCC51559) (Vancomycin-resistant). It is filed as functional. In short, it runs like this: as §2
In assay [7] the test system is Enterococcus faecalis. Nature of the assay: Compound was tested for the inhibition of cell wall biosynthesis and growth against Enterococcus faecalis (CL5244) (Vancomycin-resistant). The format is functional. In short, it runs like this:
as §2

In assay [8] the test system is Staphylococcus aureus. Briefly: Compound was tested for the inhibition of cell wall biosynthesis and growth against Staphylococcus aureus (ATCC 29213) (sensitive strain). It is filed as functional. In short, it runs like this:
as §2

The subject of assay [9] is Enterococcus faecalis. Nature of the assay: Compound was tested for the inhibition of cell wall biosynthesis and growth against Enterococcus faecalis (CL4877) (Vancomycin-resistant). The format is functional. The method, boiled down: as §2
In assay [10] the test system is Enterococcus faecium. Nature of the assay: Compound was tested for the inhibition of cell wall biosynthesis and growth against Enterococcus faecium (CL4931) (Vancomycin-resistant). It is filed as functional. The method, boiled down: as §2
Assay [11] in a line: The compound was tested for inhibitory activity against PGP30 bacterial cell wall biosynthesis. It is filed as functional, Bacteria.
The subject of assay [12] is Enterococcus faecium. Briefly: Compound was tested for the inhibition of cell wall biosynthesis and growth against Enterococcus faecium (ATCC49624) (sensitive strain).

With `CCCCCCCCCCCCO[C@H](COP(=O)(O)OC1OC(C(N)=O)C(O)C(NC(=O)Nc2ccc(OC(F)(F)F)cc2)C1OC1OC(CO)C(O)C(O)C1NC(=O)c1cccc(C(F)(F)F)c1)C(=O)O` (stereo partly specified), the MIC – broadly, the smallest concentration in the dilution series that meets the test's criterion for growth inhibition – in [1] is 6.25 µg/mL (≈ 5.87 µM); against Enterococcus faecalis [2], 6.25 µg/mL (≈ 5.87 µM); against Escherichia coli, above 25 µg/mL; in the assay with Enterococcus faecium [3], 6.25 µg/mL (≈ 5.87 µM); in the assay with Staphylococcus aureus [4], 6.25 µg/mL (≈ 5.87 µM); against Enterococcus faecalis [5], 25 µg/mL (≈ 23.5 µM). The MIC with Enterococcus faecium [6] is 12.5 µg/mL (≈ 11.7 µM); against Enterococcus faecalis [7], 6.25 µg/mL (≈ 5.87 µM); against Staphylococcus aureus [8], 6.25 µg/mL (≈ 5.87 µM); against Enterococcus faecalis [9], 6.25 µg/mL (≈ 5.87 µM); in the assay on Enterococcus faecium [10] it was 6.25 µg/mL (≈ 5.87 µM). For the same compound, in [11], the IC50 (usually the concentration at which inhibition is half-maximal) was 9.2 µg/mL (≈ 8.64 µM).
As for `CN[C@H](CC(C)C)C(=O)N[C@H]1C(=O)N[C@@H](CC(N)=O)C(=O)N[C@H]2C(=O)N[C@H]3C(=O)N[C@H](C(=O)N[C@H](C(=O)O)c4cc(O)cc(O)c4-c4cc3ccc4O)[C@H](O)c3ccc(c(Cl)c3)Oc3cc2cc(c3O[C@@H]2O[C@H](CO)[C@@H](O)[C@H](O)[C@H]2O[C@H]2C[C@](C)(N)[C@H](O)[C@H](C)O2)Oc2ccc(cc2Cl)[C@H]1O` [VANCOMYCIN], the MIC was 3.13 µg/mL (≈ 2.16 µM) in assay [1]; 6.25 µg/mL (≈ 4.31 µM) in the assay with Enterococcus faecalis [2]; 0.78 µg/mL (≈ 0.538 µM) in the assay on Escherichia coli; 0.78 µg/mL (≈ 0.538 µM) against Enterococcus faecium [3]; 3.13 µg/mL (≈ 2.16 µM) in the assay with Staphylococcus aureus [4]; above 125 µg/mL with Enterococcus faecalis [5]. Also, the MIC is above 125 µg/mL in the assay with Enterococcus faecium [6]; 15.6 µg/mL (≈ 10.8 µM) in the assay with Enterococcus faecalis [7]; 3.13 µg/mL (≈ 2.16 µM) in the assay on Staphylococcus aureus [8]; above 125 µg/mL with Enterococcus faecalis [9]; above 125 µg/mL in the assay with Enterococcus faecium [10]. In assay [11], the IC50 stood at 5.2 µg/mL (≈ 3.59 µM).
Regarding `CCCCCCCCCCCCOP(=O)(O)OC1OC(C(N)=O)C(O)C(NC(=O)Nc2ccc(Cl)c(C(F)(F)F)c2)C1OC1OC(CO)C(O)C(O)C1NC(=O)c1cccc(C(F)(F)F)c1` (stereo unspecified), the MIC in assay [1] amounted to 12.5 µg/mL (≈ 12.6 µM); in the assay with Enterococcus faecalis [2], 3.12 µg/mL (≈ 3.13 µM); with Escherichia coli it was 12.5 µg/mL (≈ 12.6 µM); against Enterococcus faecium [3], 12.5 µg/mL (≈ 12.6 µM); against Staphylococcus aureus [4], 6.25 µg/mL (≈ 6.28 µM); against Enterococcus faecalis [5] it was 12.5 µg/mL (≈ 12.6 µM). Also, the MIC against Enterococcus faecium [6] came to 12.5 µg/mL (≈ 12.6 µM); with Enterococcus faecalis [7] it was 3.13 µg/mL (≈ 3.14 µM); in the assay with Staphylococcus aureus [8], 6.25 µg/mL (≈ 6.28 µM); against Enterococcus faecalis [9], 3.13 µg/mL (≈ 3.14 µM); against Enterococcus faecium [10] it was 3.13 µg/mL (≈ 3.14 µM). In assay [11], this compound showed an IC50 of 15.4 µg/mL (≈ 15.5 µM).
For the compound `CCCCCCCCCCCCOP(=O)(O)OC1OC(C(N)=O)C(OC)C(NC(=O)Nc2ccc(Cl)c(C(F)(F)F)c2)C1OC1OC(CO)C(O)C(O)C1NC(=O)c1cccc(C(F)(F)F)c1` (stereo unspecified), the MIC in assay [1] turned out to be 6.25 µg/mL (≈ 6.19 µM); against Enterococcus faecalis [2], 6.25 µg/mL (≈ 6.19 µM); in the assay with Escherichia coli it was 12.5 µg/mL (≈ 12.4 µM); in the assay on Enterococcus faecium [3] it was 6.25 µg/mL (≈ 6.19 µM); with Staphylococcus aureus [4], 6.25 µg/mL (≈ 6.19 µM); against Enterococcus faecalis [5], 6.25 µg/mL (≈ 6.19 µM). Moreover, the MIC against Enterococcus faecium [6] came out at 6.25 µg/mL (≈ 6.19 µM); with Enterococcus faecalis [7], 6.25 µg/mL (≈ 6.19 µM); with Staphylococcus aureus [8], 6.25 µg/mL (≈ 6.19 µM); against Enterococcus faecalis [9], 3.12 µg/mL (≈ 3.09 µM); in the assay on Enterococcus faecium [10], 6.25 µg/mL (≈ 6.19 µM). In assay [11], the IC50 was determined as 8.2 µg/mL (≈ 8.12 µM).
Consider `CCCCCCCCCCCCCCC(OP(=O)(O)OC1OC(C(N)=O)C(OC)C(NC(=O)Nc2ccc(Cl)c(C(F)(F)F)c2)C1OC1OC(CO)C(O)C(O)C1NC(=O)c1cccc(C(F)(F)F)c1)C(=O)O` (stereo unspecified), for which the MIC in assay [1] was 6.25 µg/mL (≈ 5.71 µM); with Enterococcus faecalis [2], 3.12 µg/mL (≈ 2.85 µM); in the assay with Escherichia coli, above 25 µg/mL; in the assay with Enterococcus faecium [3], 3.12 µg/mL (≈ 2.85 µM); against Staphylococcus aureus [4] it was 3.12 µg/mL (≈ 2.85 µM); against Enterococcus faecalis [5], 6.25 µg/mL (≈ 5.71 µM). Besides, the MIC with Enterococcus faecium [6] is 3.12 µg/mL (≈ 2.85 µM); with Enterococcus faecalis [7], 6.25 µg/mL (≈ 5.71 µM); against Staphylococcus aureus [8], 6.25 µg/mL (≈ 5.71 µM); against Enterococcus faecalis [9], 3.12 µg/mL (≈ 2.85 µM); against Enterococcus faecium [10], 6.25 µg/mL (≈ 5.71 µM). In assay [11], this compound displayed an IC50 of 9.2 µg/mL (≈ 8.4 µM).
Consider `CCCCCCCCCCCCO[C@H](COP(=O)(O)OC1OC(C(N)=O)C(OC)C(NC(=O)Nc2ccc(Cl)c(C(F)(F)F)c2)C1OC1OC(CO)C(O)C(O)C1NC(=O)c1ccccc1)C(=O)O` (stereo partly specified), for which the MIC was 12.5 µg/mL (≈ 12.1 µM) in [1]; 12.5 µg/mL (≈ 12.1 µM) in the assay on Enterococcus faecalis [2]; 25 µg/mL (≈ 24.3 µM) in the assay on Escherichia coli; 25 µg/mL (≈ 24.3 µM) in the assay with Staphylococcus aureus [4]; 25 µg/mL (≈ 24.3 µM) against Enterococcus faecalis [5]; 12.5 µg/mL (≈ 12.1 µM) in the assay with Enterococcus faecium [6]. Also, the MIC turned out to be 12.5 µg/mL (≈ 12.1 µM) with Enterococcus faecium [12]; 12.5 µg/mL (≈ 12.1 µM) against Enterococcus faecalis [7]; 12.5 µg/mL (≈ 12.1 µM) in the assay on Staphylococcus aureus [8]; 6.25 µg/mL (≈ 6.07 µM) in the assay with Enterococcus faecalis [9]; 25 µg/mL (≈ 24.3 µM) against Enterococcus faecium [10]. Moreover, the IC50 in assay [11] was 6.8 µg/mL (≈ 6.61 µM).
On to `C=C(C/C=C(\C)CCC=C(C)C)CCC(C)(C)/C=C/CC/C(C)=C\CO[C@H](COP(=O)(O)O[C@H]1O[C@@H](C(N)=O)[C@@](C)(O)[C@H](OC(N)=O)[C@@H]1O[C@@H]1O[C@@H](CO[C@@H]2O[C@@H](CO)[C@@H](O)[C@H](O)[C@@H]2O)[C@@H](O[C@@H]2O[C@@H](C)[C@@H](O[C@@H]3O[C@@H](C(=O)NC4=C(O)CCC4=O)[C@H](O)[C@H](O)[C@@H]3O)[C@H](O)[C@@H]2NC(C)=O)[C@@H](O)[C@@H]1NC(C)=O)C(=O)O` [MOENOMYCIN], for which the MIC in assay [1] was 0.025 µg/mL (≈ 0.0158 µM); with Enterococcus faecalis [2], 0.078 µg/mL (≈ 0.0493 µM); with Escherichia coli, 0.025 µg/mL (≈ 0.0158 µM); against Enterococcus faecium [3], above 200 µg/mL; with Staphylococcus aureus [4], 0.062 µg/mL (≈ 0.0392 µM); with Enterococcus faecalis [5] it was 0.062 µg/mL (≈ 0.0392 µM). Further, the MIC in the assay with Enterococcus faecium [6] stood at 1.56 µg/mL (≈ 0.986 µM); with Enterococcus faecalis [7], 0.062 µg/mL (≈ 0.0392 µM); in the assay on Staphylococcus aureus [8], 0.05 µg/mL (≈ 0.0316 µM); in the assay on Enterococcus faecalis [9], 0.062 µg/mL (≈ 0.0392 µM); in the assay on Enterococcus faecium [10], 0.39 µg/mL (≈ 0.246 µM). Besides, the IC50 in assay [11] was 0.025 µg/mL (≈ 0.0158 µM).
On to `CCCCCCCCCCCCO[C@H](COP(=O)(O)OC1OC(C(N)=O)C(O)C(NC(=O)Nc2ccc(Cl)c(C(F)(F)F)c2)C1OC1OC(CO)C(O)C(O)C1NC(=O)c1cccc(C(F)(F)F)c1)C(=O)O` (stereo partly specified), for which the MIC in assay [1] stood at 12.5 µg/mL (≈ 11.5 µM); with Enterococcus faecalis [2] it was 3.12 µg/mL (≈ 2.88 µM); against Escherichia coli, 12.5 µg/mL (≈ 11.5 µM); against Enterococcus faecium [3], 6.25 µg/mL (≈ 5.77 µM); against Staphylococcus aureus [4], 12.5 µg/mL (≈ 11.5 µM); in the assay on Enterococcus faecalis [5] it was 12.5 µg/mL (≈ 11.5 µM). The MIC against Enterococcus faecium [6] stood at 6.25 µg/mL (≈ 5.77 µM); in the assay on Enterococcus faecalis [7], 3.13 µg/mL (≈ 2.89 µM); against Staphylococcus aureus [8], 12.5 µg/mL (≈ 11.5 µM); with Enterococcus faecalis [9] it was 3.13 µg/mL (≈ 2.89 µM); against Enterococcus faecium [10], 6.25 µg/mL (≈ 5.77 µM). The compound further came in with an IC50 in [11] of 10.6 µg/mL (≈ 9.78 µM).
